Reference: ChEMBL document CHEMBL1131413, “Mutational evidence for a common kappa antagonist binding pocket in the wild-type kappa and mutant mu[K303E] opioid receptors” (J Med Chem, 1998)

What was measured:
[1] = biological target: Kappa-type opioid receptor (Cavia porcellus) (UniProt P41144); assay: Opioid antagonist potencies against Opioid receptor kappa 1 from guinea pig ileum employing ethylketazocine (EKC) as agonist.; format: functional, tissue-based
Summary of the method: (§1)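 Electrically stimulated guinea-pig ileal longitudinal muscle. Antagonist at 100 nM was incubated 15 min before agonist (ethylketazocine for kappa, morphine for mu). Ke = [antagonist]/(IC50 ratio − 1), where the IC50 ratio is agonist IC50 with antagonist over agonist IC50 alone in the same preparation. Ke is the mean of at least three IC50 ratios.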

[2] = biological target: Delta-type opioid receptor (Mus musculus) (UniProt P32300); assay: Opioid antagonist potencies against Opioid receptor delta 1 from mouse vas-deferens preparation employing [D-Ala2,D-Leu5]enkephalin (DADLE) as agonist.; format: functional
Sequence of Delta-type opioid receptor (Mus musculus) (P32300 whole entry): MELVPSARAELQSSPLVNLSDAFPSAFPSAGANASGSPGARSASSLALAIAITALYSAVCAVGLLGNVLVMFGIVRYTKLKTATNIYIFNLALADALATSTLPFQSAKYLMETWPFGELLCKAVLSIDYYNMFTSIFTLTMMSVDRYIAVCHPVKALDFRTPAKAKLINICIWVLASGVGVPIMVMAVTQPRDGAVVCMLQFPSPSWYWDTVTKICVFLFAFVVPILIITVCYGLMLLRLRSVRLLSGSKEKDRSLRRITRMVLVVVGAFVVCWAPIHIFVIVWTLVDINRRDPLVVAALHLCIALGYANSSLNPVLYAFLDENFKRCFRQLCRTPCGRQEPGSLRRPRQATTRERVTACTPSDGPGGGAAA
Summary of the method: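 Electrically stimulated mouse vas deferens. Antagonist at 100 nM was incubated 15 min before the agonist DADLE. Ke = [antagonist]/(IC50 ratio − 1), using agonist IC50 with versus without antagonist in the same preparation. Ke is from an average of at least three IC50 ratios.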

[3] = biological target: Mu-type opioid receptor (Cavia porcellus) (UniProt P97266); assay: Opioid antagonist potencies against Opioid receptor mu 1 from guinea pig ileum employing morphine(M) as agonist.; format: functional, tissue-based; summary of the method: as §1
Sequence of Mu-type opioid receptor (Cavia porcellus) (P97266 whole entry): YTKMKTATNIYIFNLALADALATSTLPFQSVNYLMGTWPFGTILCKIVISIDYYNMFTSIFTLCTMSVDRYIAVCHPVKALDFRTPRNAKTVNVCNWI

[4] = biological target: Opioid receptors; mu & kappa (Homo sapiens) (UniProt P41145+P35372); assay: Ratio of Ke value to kappa receptor to that of mu receptor; format: protein assay
Sequence of Opioid receptors; mu & kappa (Homo sapiens) (P35372 whole entry, looked up): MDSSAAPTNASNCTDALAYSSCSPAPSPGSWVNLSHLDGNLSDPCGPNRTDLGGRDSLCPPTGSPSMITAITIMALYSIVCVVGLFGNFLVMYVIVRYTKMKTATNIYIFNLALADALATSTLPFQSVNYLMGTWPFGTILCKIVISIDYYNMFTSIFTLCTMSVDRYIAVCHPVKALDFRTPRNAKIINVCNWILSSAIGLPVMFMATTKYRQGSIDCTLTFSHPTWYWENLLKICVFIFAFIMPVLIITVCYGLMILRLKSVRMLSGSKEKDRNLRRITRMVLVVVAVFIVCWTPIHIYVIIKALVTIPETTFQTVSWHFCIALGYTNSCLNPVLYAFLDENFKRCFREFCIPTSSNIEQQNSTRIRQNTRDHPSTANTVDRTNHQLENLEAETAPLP
Sequence of Opioid receptors; mu & kappa (Homo sapiens) (P41145 whole entry, looked up): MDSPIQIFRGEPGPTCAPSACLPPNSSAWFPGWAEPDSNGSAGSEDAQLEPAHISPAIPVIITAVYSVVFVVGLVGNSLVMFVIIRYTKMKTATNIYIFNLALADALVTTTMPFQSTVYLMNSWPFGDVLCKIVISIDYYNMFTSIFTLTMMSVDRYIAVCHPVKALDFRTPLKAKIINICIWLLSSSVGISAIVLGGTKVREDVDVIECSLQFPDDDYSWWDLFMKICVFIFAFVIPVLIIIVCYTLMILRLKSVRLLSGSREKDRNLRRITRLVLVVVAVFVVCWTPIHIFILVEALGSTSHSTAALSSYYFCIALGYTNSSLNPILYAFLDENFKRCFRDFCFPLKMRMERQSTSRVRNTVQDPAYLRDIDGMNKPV
Summary of the method: (§2)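 Selectivity ratios were taken from Ke values measured in smooth muscle (100 nM antagonist, 15 min preincubation). Kappa Ke came from guinea-pig ileum with ethylketazocine, mu Ke from guinea-pig ileum with morphine, and delta Ke from mouse vas deferens with DADLE.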

[5] = biological target: Opioid receptors; delta & kappa (Homo sapiens) (UniProt P41145+P41143); assay: Ratio of Ke value to kappa receptor to that of delta receptor; format: protein assay; summary of the method: as §2
Sequence of Opioid receptors; delta & kappa (Homo sapiens) (P41143 whole entry, looked up): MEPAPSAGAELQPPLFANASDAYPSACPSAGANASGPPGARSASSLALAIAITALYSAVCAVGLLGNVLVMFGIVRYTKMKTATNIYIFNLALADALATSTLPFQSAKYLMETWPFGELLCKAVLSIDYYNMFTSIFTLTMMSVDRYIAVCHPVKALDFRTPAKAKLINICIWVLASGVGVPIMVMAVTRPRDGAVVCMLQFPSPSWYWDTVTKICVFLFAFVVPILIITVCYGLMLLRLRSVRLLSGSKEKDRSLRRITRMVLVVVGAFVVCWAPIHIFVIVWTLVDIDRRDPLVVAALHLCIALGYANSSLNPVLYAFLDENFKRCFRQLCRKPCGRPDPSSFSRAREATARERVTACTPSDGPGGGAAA
Sequence of Opioid receptors; delta & kappa (Homo sapiens) (P41145 whole entry, looked up): as the sequence (P41145 whole entry, looked up) above

[6] = biological target: Kappa-type opioid receptor (Rattus norvegicus) (UniProt P34975); assay: Effect on binding affinity of mutational exchange of Glu297 in the Opioid receptor kappa 1 in transiently expressed […] cells activity expressed as binding ratio with nor-BNI.
Sequence of Kappa-type opioid receptor (Rattus norvegicus) (P34975 whole entry): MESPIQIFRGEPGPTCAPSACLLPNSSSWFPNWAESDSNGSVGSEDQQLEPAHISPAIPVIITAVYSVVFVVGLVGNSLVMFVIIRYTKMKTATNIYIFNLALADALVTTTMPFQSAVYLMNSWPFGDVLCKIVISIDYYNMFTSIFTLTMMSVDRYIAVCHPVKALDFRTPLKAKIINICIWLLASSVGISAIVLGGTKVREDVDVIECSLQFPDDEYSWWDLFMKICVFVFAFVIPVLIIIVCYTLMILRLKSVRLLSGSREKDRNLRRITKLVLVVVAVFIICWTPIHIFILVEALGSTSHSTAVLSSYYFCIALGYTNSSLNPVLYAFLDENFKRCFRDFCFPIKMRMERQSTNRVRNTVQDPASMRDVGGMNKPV

[7] = biological target: Kappa-type opioid receptor (Rattus norvegicus, UniProt P34975); assay: Effect on binding affinity of mutational exchange of Glu297 in the Opioid receptor kappa 1 in transiently expressed […] cells activity expressed as binding affinity.; format: cell-based
Sequence of Kappa-type opioid receptor (Rattus norvegicus, UniProt P34975) (P34975 whole entry, looked up): as the sequence (P34975 whole entry) above

Mu-type opioid receptor = Mu-type opioid receptor (Rattus norvegicus, UniProt P33535); assay: Effect on binding affinity of mutational exchange of Lys303 in the Opioid receptor mu 1 in transiently expressed […] cells activity expressed as binding affinity.; format: cell-based
Sequence of Mu-type opioid receptor (P33535 whole entry, looked up): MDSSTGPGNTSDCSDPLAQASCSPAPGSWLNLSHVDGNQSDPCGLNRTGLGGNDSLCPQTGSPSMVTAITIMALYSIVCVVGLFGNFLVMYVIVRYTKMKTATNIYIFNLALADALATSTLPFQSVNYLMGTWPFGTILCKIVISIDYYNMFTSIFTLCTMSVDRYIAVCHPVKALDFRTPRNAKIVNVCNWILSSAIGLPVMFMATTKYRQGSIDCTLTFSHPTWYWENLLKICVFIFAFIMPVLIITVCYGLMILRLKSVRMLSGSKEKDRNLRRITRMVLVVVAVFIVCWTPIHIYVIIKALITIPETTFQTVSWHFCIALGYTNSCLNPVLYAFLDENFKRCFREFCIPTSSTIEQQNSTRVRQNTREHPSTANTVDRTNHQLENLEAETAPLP

[8] = biological target: Kappa-type opioid receptor (Rattus norvegicus, UniProt P34975, E297K); assay: Mutant factor of the compound against kappa[E297K] with Opioid receptor kappa 1 for binding affinity.
Sequence of Kappa-type opioid receptor (Rattus norvegicus, UniProt P34975, E297K) (P34975 whole entry E297K): as the sequence (P34975 whole entry) above, with E297K counted along it

Sequence of Kappa-type opioid receptor (Cavia porcellus) (P41144 whole entry): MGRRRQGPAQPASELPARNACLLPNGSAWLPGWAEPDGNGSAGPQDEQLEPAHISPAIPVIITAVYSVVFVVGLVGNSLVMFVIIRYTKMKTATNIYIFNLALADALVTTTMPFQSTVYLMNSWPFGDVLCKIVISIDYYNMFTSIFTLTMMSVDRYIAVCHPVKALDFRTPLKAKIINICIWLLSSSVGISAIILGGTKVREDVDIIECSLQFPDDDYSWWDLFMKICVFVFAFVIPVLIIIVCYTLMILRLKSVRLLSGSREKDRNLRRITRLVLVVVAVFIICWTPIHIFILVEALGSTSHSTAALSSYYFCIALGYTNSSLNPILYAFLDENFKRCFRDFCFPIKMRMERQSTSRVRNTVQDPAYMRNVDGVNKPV

Row | SMILES | Ke [1] [nM] | Ke [2] [nM] | Ke [3] [nM] | Selectivity [4] | Selectivity [5] | Fana [6] | Ki [7] [nM] | Ki (Mu-type opioid receptor) [nM] | Ki [8] [nM]
1 | N#CN/C(N)=N/c1ccc2[nH]c3c(c2c1)C[C@@]1(O)C2Cc4ccc(O)c5c4[C@@]1(CCN2CC1CC1)[C@H]3O5 | 3.13 | 9.08 | 16.1 | 5 | 3 | 2.25 |  |  | 
2 | N=C(N)Nc1ccc2[nH]c3c(c2c1)C[C@@]1(O)[C@H]2Cc4ccc(O)c5c4[C@@]1(CCN2CC1CC1)[C@H]3O5 [GUANIDINONALTRINDOLE] |  |  |  | 208 | 799 | 0.75 | 0.09 | 9.23 | 12.9
3 | Oc1ccc2c3c1O[C@H]1c4[nH]c5c(c4C[C@@]4(O)[C@@H](C2)N(CC2CC2)CC[C@]314)C[C@@]1(O)[C@H]2Cc3ccc(O)c4c3[C@@]1(CCN2CC1CC1)[C@H]5O4 |  |  |  |  |  | 1 |  |  | 
4 | N#CN=C(N)Nc1ccc2[nH]c3c(c2c1)C[C@@]1(O)C2Cc4ccc(O)c5c4[C@@]1(CCN2CC1CC1)[C@H]3O5 |  |  |  |  |  |  | 0.27 | 4.04 | 2.48
